Measurements published in EPA's CvTdb concentration-time database.

Key:
Rat [1] = test: concentration in liver after dosing; details: 0.5 h; dosed: Potassium Perfluorobutane Sulfonate; 20 mg/kg; oral; Female; Harlan Sprague Dawley
Rat [2] = test: concentration in liver after dosing; details: 3 h; dosed: Potassium Perfluorobutane Sulfonate; 20 mg/kg; oral; Male; Harlan Sprague Dawley
Rat [3] = test: concentration in kidney after dosing; details: 6 h; dosed: Potassium Perfluorobutane Sulfonate; 20 mg/kg; oral; Male; Harlan Sprague Dawley
Rat [4] = test: concentration in liver after dosing; details: 12 h; dosed: Potassium Perfluorobutane Sulfonate; 20 mg/kg; oral; Male; Harlan Sprague Dawley
Rat [5] = test: concentration in kidney after dosing; details: 3 h; dosed: Potassium Perfluorobutane Sulfonate; 20 mg/kg; oral; Male; Harlan Sprague Dawley
Rat [6] = test: concentration in kidney after dosing; details: 3 h; dosed: Potassium Perfluorobutane Sulfonate; 20 mg/kg; oral; Female; Harlan Sprague Dawley
Rat [7] = test: concentration in plasma after dosing; details: 0.5 h; dosed: Nitrite; 40 mg/kg; oral; Female; F344
Rat [8] = test: concentration in plasma after dosing; details: 6 h; dosed: 2-Hydroxy-4-methoxybenzophenone; 500 mg/kg; oral; Male; F344
Mouse [9] = test: concentration in plasma after dosing; details: 10 min; dosed: 2-Hydroxy-4-methoxybenzophenone; 500 mg/kg; oral; Female; B6C3F1
Rat [10] = test: concentration in plasma after dosing; details: 0.25 h; dosed: 2-Hydroxy-4-methoxybenzophenone; 500 mg/kg; oral; Female; F344
Mouse [11] = test: concentration in plasma after dosing; details: 10 min; dosed: 2-Hydroxy-4-methoxybenzophenone; 500 mg/kg; oral; Female; B6C3F1; remark: listed apart in the source
Rat [12] = test: concentration in plasma after dosing; details: dosed: 2-Hydroxy-4-methoxybenzophenone, 100 mg/kg, oral, Male, F344
Rat [13] = test: concentration in plasma after dosing; details: dosed: 2-Hydroxy-4-methoxybenzophenone, 8 mg/kg, iv, Female, F344
Mouse [14] = test: concentration in plasma after dosing; details: 0.25 h; dosed: 2-Hydroxy-4-methoxybenzophenone; 250 mg/kg; oral; Male; B6C3F1
Rat [15] = test: concentration in plasma after dosing; details: dosed: 2-Hydroxy-4-methoxybenzophenone, 8 mg/kg, iv, Male, F344
human = test: concentration in urine after dosing; negative times count back from the end of exposure; details: dosed: methanol, inhalation, duration: 8 hr
How it was run: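 Concentration-versus-time or amount-versus-time points were compiled from published in vivo toxicokinetic studies and from two structured collections. The studies were found by PubMed searching, classifier screening and manual review. Points were mostly digitised from plot screenshots with WebPlotDigitizer, otherwise copied from tables, and kept in the reported units. Dose, route, subject details and medium were curated by hand from each paper, and sampling and analytical methods follow each source and were often unreported.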

Rat [16] = test: concentration in kidney after dosing; details: 1 h; dosed: Fluorotelomer alcohol 8+2; 80 mg/kg; oral; Female; Harlan Sprague Dawley
Rat [17] = test: concentration in plasma after dosing; details: dosed: 678-39-7, 12 mg/kg, iv, Male, F344
Rat [18] = test: concentration in plasma after dosing; details: 3 h; dosed: Fluorotelomer alcohol 8+2; 12 mg/kg; oral; Male; Harlan Sprague Dawley
Rat [19] = test: concentration in kidney after dosing; details: 3 h; dosed: Fluorotelomer alcohol 8+2; 24 mg/kg; oral; Male; Harlan Sprague Dawley
Rat [20] = test: concentration in liver after dosing; details: 3 h; dosed: Fluorotelomer alcohol 8+2; 24 mg/kg; oral; Male; Harlan Sprague Dawley
Rat [21] = test: concentration in plasma after dosing; details: dosed: 678-39-7, 40 mg/kg, iv, Male, F344
Rat [22] = test: concentration in plasma after dosing; details: dosed: Fluorotelomer alcohol 8+2, 12 mg/kg, oral, Male, Harlan Sprague Dawley
Rat [23] = test: concentration in liver after dosing; details: 12 h; dosed: Perfluorooctanoic acid; 12 mg/kg; oral; Male; Harlan Sprague Dawley

O=S(=O)([O-])C(F)(F)C(F)(F)C(F)(F)C(F)(F)F.[K+] [Potassium Perfluorobutane Sulfonate]
Details	concentration in kidney [ng/g]	concentration in liver [ng/g]
Rat [1]	–	48000
Rat [2]	–	80000
Rat [3]	11000	–
Rat [4]	–	9420
Rat [5]	20700	–
Rat [6]	18600	–

O=N[O-] [Nitrite]
Details	concentration in plasma [µg/mL]
Rat [7]	11.6

COc1ccc(C(=O)c2ccccc2)c(O)c1 [2-Hydroxy-4-methoxybenzophenone]
Details	concentration in plasma [µg/mL]
Mouse [9]	0.535
Mouse [11]	0.687
Mouse [14]	0.289
Rat [8]	0.189
Rat [10]	0.619

concentration in plasma [µg/mL]
Details	0.25 h	3 h	4 h	10 h	10 min
Rat [12]	0.218	0.00664	0.0285	–	0.106
Rat [13]	0.12	–	0.0756	–	–
Rat [15]	–	–	–	0.00658	3.95

CO [methanol]
human
Details	concentration in urine [µg/mL]
0 h, 78 ppm	3.49
0 h, 158 ppm	6.7
0 h, 231 ppm	9.6
1.997 h, 300 mg/m^3, male	7.64
2 h, 78 ppm	2.29
2 h, 158 ppm	5.24
2 h, 231 ppm	7.6
2.005 h, 205 mg/m^3, male	5.34
2.035 h, 102 mg/m^3, male	2.42
3.995 h, 300 mg/m^3, male	4.35
4 h, 78 ppm	1.77
4 h, 102 mg/m^3, male	1.63
4 h, 158 ppm	2.69
4 h, 231 ppm	4.36
4.036 h, 205 mg/m^3, male	2.76
5.995 h, 102 mg/m^3, male	1.36
6 h, 78 ppm	1.47
6 h, 158 ppm	1.83
6 h, 231 ppm	2.4
6.026 h, 205 mg/m^3, male	1.81
6.031 h, 300 mg/m^3, male	2.43
10.88 h, 205 mg/m^3, male	1.28
10.91 h, 102 mg/m^3, male	1.09
10.94 h, 300 mg/m^3, male	1.48
11 h, 78 ppm	1.14
11 h, 158 ppm	1.36
11 h, 231 ppm	1.66
15.5 h, 231 ppm	1.03
15.71 h, 205 mg/m^3, male	1.14
53 s, 300 mg/m^3, male	9.62
65 s, 205 mg/m^3, male	6.69
67 s, 102 mg/m^3, male	3.42

human, during exposure
Details	concentration in urine [µg/mL]
-8 h, 78 ppm	0.572
-8 h, 158 ppm	1.03
-8 h, 231 ppm	1.34
-7.859 h, 300 mg/m^3, male	0.802
-7.832 h, 102 mg/m^3, male	0.802
-7.832 h, 205 mg/m^3, male	0.802
-6.075 h, 300 mg/m^3, male	4.35
-6 h, 78 ppm	1.75
-6 h, 158 ppm	3.09
-6 h, 231 ppm	4.34
-5.977 h, 205 mg/m^3, male	3.09
-5.962 h, 102 mg/m^3, male	1.7
-4.073 h, 205 mg/m^3, male	4.89
-4.031 h, 300 mg/m^3, male	6.79
-4 h, 78 ppm	2.39
-4 h, 158 ppm	4.82
-4 h, 231 ppm	6.83
-3.984 h, 102 mg/m^3, male	2.5
-2.068 h, 205 mg/m^3, male	5.83
-2 h, 78 ppm	3.09
-2 h, 158 ppm	5.92
-2 h, 231 ppm	8.4
-1.993 h, 300 mg/m^3, male	8.43
-1.981 h, 102 mg/m^3, male	3.13

O=C(O)C(F)(F)C(F)(F)C(F)(F)C(F)(F)C(F)(F)C(F)(F)C(F)(F)F [Perfluorooctanoic acid]
Details	concentration in kidney [ng/g]	concentration in liver [ng/g]	concentration in plasma [ng/mL]
Rat [16]	353	–	–
Rat [18]	–	–	392
Rat [19]	272	–	–
Rat [20]	–	1430	–
Rat [23]	–	63300	–

Details	concentration in plasma [ng/mL]
Rat [17], 0.75 h	295
Rat [17], 12 h	505
Rat [21], 0.25 h	671
Rat [21], 6 h	1310
Rat [21], 24 h	819
Rat [22], 48 h	614
Rat [22], 192 h	399
